Data published in ChEMBL document CHEMBL1128557, “Synthesis, antitumor activity, and chemical properties of silaplatin and related platinum (II) and platinum (IV) complexes derived from beta-silyl amines” (J Med Chem, 1995).

Assays:
Tumor Cell line [1] = assay: The compound was evaluated in vitro for the log10 molecular concentration that caused 50 % of 60 human tumor cell line kills; assay type: ADME, cell-based
Method in brief: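 Human tumor cell lines (leukemia, non-small-cell lung, ovarian, renal) were preincubated 24 h. Platinum complexes were then added as five 10-fold dilutions, 0.01–100 μM, for 48 h, followed by in situ fixation and staining, with solubilized stain read spectrophotometrically. Log LC50 (50% cell kill) was averaged across cell lines within one experiment.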

Tumor Cell line [2] = assay: Evaluated in vitro for the log10 molecular concentration that caused […] tumor growth of 60 human tumor cell lines.; assay type: functional, cell-based
Method in brief: (§1)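 Cells preincubated 24 h, then exposed to the agent at five 10-fold dilutions (0.01–100 μM for the platinum complexes) for 48 h. Cells fixed in situ and stained; solubilized stain read spectrophotometrically. Panel of leukemia, non-small-cell lung, ovarian and renal lines. Log GI50 or TGI taken per cell line in one experiment, then averaged across lines.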

Tumor Cell line [3] = assay: Evaluated in vitro for the log10 molecular concentration that caused 50 % inhibition of tumor growth of 60 human tumor cell lines; assay type: functional, cell-based; method in brief: as §1

Row | GI50 (Tumor Cell line [3]) [µM] | Substance | Log LC50 (Tumor Cell line [1]) | TGI (Tumor Cell line [2]) [µM]
1 |  | CARBOPLATIN [listing 1 of 2 here] | > -3.61 | 
2 | 107 | CARBOPLATIN [listing 2 of 2 here] |  | 214
3 |  | CISPLATIN [listing 1 of 2 here] | > -3.35 | 
4 | 4.47 | CISPLATIN [listing 2 of 2 here] |  | 33.9
5 |  | [Bis(aminomethyl)diethylsilane]tetrachloroplatinum(IV) | > -4.02 | 
